# Screens: PubChem BioAssay, several laboratories
# Hits are enriched below; roughly 11% of the tested compounds scored in any of these assays.
# S1P3 agonist: S1P3 (human) receptor agonism; activation, % at 4.5 µM; AID 373; hit rate 0.1% among 60,000; Q99500; S1P3 NFAT-BLA reporter cells, FRET ratio; relative to 1 µM S1P, basal subtracted;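 active = activation above the screen-wide mean plus 3 SD, cut at about 4.5% in these data, passing the limit was not always enough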
#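 Measure – % activation relative to 1 µM S1P (100%), per plate · System – stable CHO line with human S1P3, Gα16, NFAT-BLA reporter · Timing – cells plated overnight, compound 4 h 37 °C, substrate 2 h RT · Technique – fluorescent BLA substrate, ex 405 nm, em 460/535 nm ratio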
# M1 antagonist: M1 muscarinic receptor (rat) antagonism. CHO-M1 cells, Fluo-4 calcium, ACh EC80 antagonist mode; stronger effect = lower value. AID 628. B-score at 10 µM. P08482. hit rate 3.4% among 64,000;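 active = calcium fluorescence response, raw or row-and-column corrected B-score, differing from the plate sample mean either way at a set confidence level, mostly lower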
# M1 ag: activates the M1 muscarinic receptor | B-score at 10 µM | hit rate 3% among 64,000 | CHO-M1 cells, Fluo-4 calcium fluorescence, agonist mode; stronger effect = higher value;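 active = fluorescence rise, raw or as B-score row- and column-corrected plate score, outside the 99.7% band of its plate's samples, either direction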
# S1P1 ag-PAM: agonists and agonism potentiators of human S1P1 receptor; P21453; S1P1 CRE-bla cells, forskolin, beta-lactamase FRET, potentiator mode; S1P1 agonist co-added at EC20, 2 nM; 100% = saturating reference agonist, 0% = basal; activation, % at 9.5 µM; hit rate 0.57% among 56,000;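 active = activation above a cutoff set at the mean activation of all tested compounds plus 3 SD, cut at about 54% in these data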;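 also: forskolin at 4 µM as EC80 and the EC20 agonist is SEW2871; 100% = SEW2871 at its EC100 plus forskolin at EC80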
# D1 allo mod: allosteric modulators of human D1 dopamine receptor; HEK293 D1, CRE-luciferase, dopamine EC30 potentiation; actives deviate in either direction; hit rate 5.9% among 58,000; B-score at 10 µM;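 active = luminescence count or its row- and column-corrected plate score outside the 99.7% band of the plate's sample wells, on either side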
# Target sequence (P21728 whole entry, looked up): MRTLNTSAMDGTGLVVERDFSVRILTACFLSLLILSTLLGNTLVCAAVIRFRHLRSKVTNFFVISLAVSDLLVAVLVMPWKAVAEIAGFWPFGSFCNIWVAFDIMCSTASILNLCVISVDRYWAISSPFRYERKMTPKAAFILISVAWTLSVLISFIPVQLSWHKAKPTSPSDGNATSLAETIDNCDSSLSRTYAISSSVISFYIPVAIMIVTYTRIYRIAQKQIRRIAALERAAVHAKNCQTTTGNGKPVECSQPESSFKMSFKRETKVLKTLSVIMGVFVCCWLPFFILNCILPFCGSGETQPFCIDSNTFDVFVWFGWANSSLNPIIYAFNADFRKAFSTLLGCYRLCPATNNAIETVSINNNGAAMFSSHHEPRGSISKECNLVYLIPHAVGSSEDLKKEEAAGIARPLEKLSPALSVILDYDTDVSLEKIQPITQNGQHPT
# D1 PAM confirm: confirmation of human D1 dopamine receptor allosteric modulators; shares compounds with D1 allo mod; HEK293 D1 CRE-luciferase, dopamine EC30 potentiation; stronger effect = higher value; luminescence at 10 µM; hit rate 88% among 2,200; AID 642;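 active = luminescence in either of two replicates above the same-plate mean plus 3 SD of the low-dose dopamine control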
# D1 ag no DA: secondary test of D1 modulators: activity without dopamine | HEK293 D1 CRE-luciferase, luminescence, no dopamine; stronger effect = higher value | hit rate 0.8% among 1,900 | AID 646 | shares compounds with D1 allo mod | luminescence at 10 µM; in the data active = luminescence above about 3900
# Isoprot counter: alters isoproterenol CRE-luciferase response in HEK293 cells | hit rate 63% among 2,200 | HEK293 D1 CRE-luciferase, isoproterenol EC30 counter-screen | calls only at 10 µM | shares compounds with D1 allo mod;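 active = luminescence in either replicate above plate mean of wells with a partly effective reference agonist dose plus 3 SD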;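 also: isoproterenol raises cAMP through native beta-adrenoceptor Gs so signal bypasses D1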
# * hit, by the source's call; i = inactive; . = no result shown; + = active, no number.
SMILES,S1P3 agonist,M1 antagonist,M1 ag,S1P1 ag-PAM,D1 allo mod,D1 PAM confirm,D1 ag no DA,Isoprot counter
CC1=C(C(=O)Nc2ccccc2Cl)C(c2ccc(N(C)C)cc2)NC(=O)N1 (stereo not given),-1,0.017,-1,-7,-0.27,.,.,.
O=C(Cn1nc(C(F)(F)F)c2c1CCCC2)NCc1ccco1,0,-1.4,-0.032,-15,0.49,.,.,.
C=CCn1c(SCCCC)nc(O)cc1=O,-1,-0.046,-0.081,8,3.6*,6816,1616,i
CCOC(=O)c1c(-c2ccsc2)csc1N,-1,-0.66,0.047,-6,7.5*,8708*,1572,i
CCCNC(=O)N1CCN(S(=O)(=O)c2ccc(C)c(C)c2)CC1,0,0.36,0.4,-13,.,.,.,.
Cc1nc2c3c(-c4ccccc4)nc(N4CCOCC4)nc3nn2c(C)c1CCC(=O)O,0,0.095,-0.25,-32,0.081,.,.,.
C=CCOC(=O)Nc1c(C(=O)OC)[nH]c2ccc(Cl)cc12,-1,-0.32,0.55,-13,-1.1,.,.,.
CCOC(=O)C1=C(C)NC(=O)C(C#N)C1c1ccco1 (stereo not given),0,-0.51,0.25,-24,-0.21,.,.,.
O=C(Nc1nonc1NC(=O)C1CCCCC1)C1CCCCC1,-1,-0.96,-0.77,-4,17*,25348*,1748,+
O=C(NCc1ccncc1)C12CC3CC(CC(C3)C1)C2,0,0.66,-0.11,11,0.95,.,.,.
CC1(C)CC(NC(=O)c2coc(=O)c(Br)c2)CC(C)(C)N1,0,0.77,0.68,-20,-0.15,.,.,.
Cc1ccc(NC(=O)C2(N(CC(C)C)C(=O)Cn3nnnc3N)CCCCC2)cc1,1,.,.,2,5.4*,5068,.,i
CCOC(=O)c1sc2nc(N3CCOCC3)c3c(c2c1N)CC(C)(C)N(C)C3,.,-1.1,1.3,.,3.1*,12684*,1612,+
CCNc1nc(NC(C)C)nc(N(C#N)C(C)C(=O)N(C)C)n1 (stereo not given),0,0.19,-0.19,-17,.,.,.,.
CCOC(=O)C1CCN(C(=O)C2CCN(S(=O)(=O)c3cc(Cl)ccc3Cl)CC2)CC1,0,-0.061,-1.1,-10,-0.3,.,.,.
COc1cc2cc(C)c(SCC(=O)N3CCOCC3)nc2cc1OC,-1,-0.11,1.1,-9,5.7*,10104*,1624,+
O=C(C1CCCN(S(=O)(=O)c2cccnc2)C1)N1CCn2c1nc1ccccc12 (stereo not given),-2,0.31,-1.6,-11,0.079,.,.,.
CCOC(=O)c1[nH]c(CSc2nnc(-c3ccc(OC)cc3)o2)c(C(=O)OCC)c1C,.,0.33,-0.9,.,4.8*,13216*,1404,+
COc1ccc(C2c3c(oc4c(C)cc(C)cc4c3=O)C(=O)N2Cc2cccnc2)cc1OC (stereo not given),0,-0.0029,1.3,-20,0.47,.,.,.
Cc1ccc(S(=O)(=O)N2CCOCC2)cc1C(=O)Nc1nc(-c2cccnc2)cs1,.,0.88,0.21,.,-0.1,.,.,.
CS(=O)(=O)c1sc2nc(-c3cccs3)cc(-c3ccccc3)c2c1N,0,0.96,-1.3,40,5.1*,15760*,1468,i
COc1ccc(-c2cc(C(F)(F)F)n3nc(C)cc3n2)cc1,1,0.11,-0.015,-17,12*,9368*,1632,+
CCOC(=O)c1[nH]c2ccc(OCC)cc2c1NC(=O)CN1CCN(c2ccccc2)CC1,0,1.3,-0.22,0,-0.45,.,.,.
CSc1nnc2c3ccccc3n(Cc3ccccc3)c2n1,-1,-0.29,0.76,-13,10*,15672*,1436,+
COCCCNc1nc(-c2ccncc2)nc2ccccc12,-2,-1.3,3.3,-8,5.7*,6996*,.,+
SMILES,S1P3 agonist,M1 antagonist,M1 ag,S1P1 ag-PAM,D1 allo mod,D1 PAM confirm,D1 ag no DA,Isoprot counter
Cc1ccc(OC(=O)CCC(=O)N2CCc3ccccc32)cc1,-1,0.18,-0.6,-6,1.1,.,.,.
C=C(C)CSc1nc(N)c2c(C)c(C)sc2n1,0,-0.89,0.45,-13,11*,16788*,1564,+
Clc1ccccc1OCCCCn1ccnc1,0,0.31,2.2,-14,-0.19,.,.,.
Cc1ccc(Cl)cc1N1CCN(C(=O)c2ccc(NS(=O)(=O)c3c(C)noc3C)cc2)CC1,0,-0.53,0.67,-56,-0.58,.,.,.
CCOC(=O)C1=C(C)OC(N)=C(C#N)C1c1cc(OC)c2c(c1)OCO2 (stereo not given),0,-0.59,-0.56,-21,2.8,.,.,.
CC1CN=C(c2cccn2Cc2ccc(F)cc2Cl)O1 (stereo not given),0,-0.16,0.54,-9,-0.045,.,.,.
Cc1ccc(S(=O)(=O)N2CCN(C(=O)COC(=O)c3cc(C)oc3C)CC2)cc1,0,0.38,-0.14,11,4.3*,6052*,1764,i
N#CC1=C(N)n2c(s/c(=C\c3ccco3)c2=O)=C(C#N)C1c1ccco1 (stereo not given),-1,0.82,0.018,7,12*,14056*,1704,i
CCOC(=O)c1ccc(NC(=O)C2CCCO2)cc1 (stereo not given),0,0.28,0.5,-13,23*,6456,1748,i
CCOC(=O)c1c(NC(=O)CC)sc(C(C)=O)c1C,0,-0.05,-0.22,-25,16*,12336*,1496,+
c1ccc(Cn2nnc3c(N4CCc5ccccc54)ncnc32)cc1,0,0.29,1.5,0,3*,6044*,1608,i
COc1ccc(CCNC(=O)c2cnc3scc(C)n3c2=O)cc1OC,-1,-0.77,-1.7,-24,40*,17580*,1900,+
c1coc(-c2nc3nc4ccccc4nc3n2CC2CCCO2)c1 (stereo not given),.,.,.,.,4.8*,10012*,1816,+
CCn1cc(C(=O)O)c(=O)c2cnc(N3CCN(C(=O)Nc4ccccc4)CC3)nc21,-1,0.47,0.017,9,-0.51,.,.,.
Cc1cc(C(=O)N2CCC(C(F)(F)F)n3nccc32)on1 (stereo not given),-1,-0.023,0,-2,-0.0046,.,.,.
Cn1c(=O)[nH]c(=O)c2c1nc(N1CCCCCC1)n2CCN1CCCCCC1,.,-1.1,0.56,.,0.38,.,.,.
Cn1c(N2CCCC2)nc2c1c(=O)n(Cc1ccc(F)cc1)c(=O)n2C,1,0.84,0.22,-30,4.5*,12452*,1616,+
CCOc1ccccc1Nc1nc(N)nc(CSc2nccc(C)n2)n1,0,0.58,-0.15,.,3.6*,6988*,.,i
C1=CC2CC1CC2CNCc1ccco1 (stereo not given),1,-0.16,-0.49,-9,-0.29,.,.,.
CCC(C)Nc1nc2c(c(=O)[nH]c(=O)n2C)n1CCC(C)C (stereo not given),-1,1,0.46,-28,17*,18228*,1632,+
CCC(=O)Nc1nonc1-c1nc2ccccc2n1Cc1ccccc1,0,0.62,-0.088,-26,3.3*,13704*,1604,+
COc1ccc(CC(NC(C)=O)C(=O)NC2CCN(c3nc(C)cc(C)c3C#N)CC2)c(OC)c1 (stereo not given),0,0.9,-2.1,0,0.91,.,.,.
O=c1nc2scc(-c3ccccc3)n2c2ccccc12,.,-0.73,1,.,3.4*,17356*,1720,i
CN(Cc1ccccc1)S(=O)(=O)c1ccc2c(c1)OCCO2,-1,-0.47,0.063,.,-0.15,.,.,.
